Active and inactive are the calls of the source. No cut-off for these calls is given here.
What was measured:
[1] = biological target: T1, CREB-binding protein/Histone acetyltransferase p300 (Homo sapiens) (UniProt Q09472+Q92793); experiment: Inhibition of CREBBP/EP300 in human HCT-116 cells assessed as reduction in c-Myc mRNA expression at 10 uM by Q-PCR analysis; format: cell-based
[2] = biological target: Bromodomain-containing protein 2 (Homo sapiens) (UniProt P25440); experiment: Binding affinity to human BRD2 bromodomain 1 assessed as dissociation constant up to 1 uM by BROMOscan assay; settings: dose microM <=1
Method in brief: (§1)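 BROMOscan competition binding panel of 12 phylogenetically diverse bromodomains, including the CREBBP and EP300 bromodomains.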

[3] = biological target: T2, Bromodomain-containing protein 7 (Homo sapiens) (UniProt Q9NPI1); experiment: Binding affinity to human BRD7 assessed as dissociation constant up to 1 uM by BROMOscan assay; settings: dose microM <=1; method in brief: as §1
T2 sequence (whole entry): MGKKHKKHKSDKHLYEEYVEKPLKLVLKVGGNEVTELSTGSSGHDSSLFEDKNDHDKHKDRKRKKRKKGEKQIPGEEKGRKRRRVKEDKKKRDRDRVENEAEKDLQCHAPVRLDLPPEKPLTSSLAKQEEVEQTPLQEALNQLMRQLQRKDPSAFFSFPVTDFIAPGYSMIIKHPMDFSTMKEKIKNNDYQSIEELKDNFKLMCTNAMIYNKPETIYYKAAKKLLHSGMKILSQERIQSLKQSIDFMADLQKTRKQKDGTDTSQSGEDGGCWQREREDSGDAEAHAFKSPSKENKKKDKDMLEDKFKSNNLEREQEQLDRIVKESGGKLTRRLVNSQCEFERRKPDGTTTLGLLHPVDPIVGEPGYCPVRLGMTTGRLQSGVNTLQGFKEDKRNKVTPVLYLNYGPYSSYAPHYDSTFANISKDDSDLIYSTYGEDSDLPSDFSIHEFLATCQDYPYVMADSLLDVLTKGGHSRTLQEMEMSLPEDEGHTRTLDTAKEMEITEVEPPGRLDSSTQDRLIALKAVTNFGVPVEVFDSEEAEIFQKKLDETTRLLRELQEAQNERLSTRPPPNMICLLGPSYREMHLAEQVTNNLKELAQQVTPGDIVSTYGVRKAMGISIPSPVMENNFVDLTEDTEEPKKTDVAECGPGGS

[4] = biological target: T3, Bromodomain-containing protein 9 (Homo sapiens) (UniProt Q9H8M2); experiment: Binding affinity to human BRD9 assessed as dissociation constant up to 1 uM by BROMOscan assay; settings: dose microM <=1; method in brief: as §1
T3 sequence (whole entry): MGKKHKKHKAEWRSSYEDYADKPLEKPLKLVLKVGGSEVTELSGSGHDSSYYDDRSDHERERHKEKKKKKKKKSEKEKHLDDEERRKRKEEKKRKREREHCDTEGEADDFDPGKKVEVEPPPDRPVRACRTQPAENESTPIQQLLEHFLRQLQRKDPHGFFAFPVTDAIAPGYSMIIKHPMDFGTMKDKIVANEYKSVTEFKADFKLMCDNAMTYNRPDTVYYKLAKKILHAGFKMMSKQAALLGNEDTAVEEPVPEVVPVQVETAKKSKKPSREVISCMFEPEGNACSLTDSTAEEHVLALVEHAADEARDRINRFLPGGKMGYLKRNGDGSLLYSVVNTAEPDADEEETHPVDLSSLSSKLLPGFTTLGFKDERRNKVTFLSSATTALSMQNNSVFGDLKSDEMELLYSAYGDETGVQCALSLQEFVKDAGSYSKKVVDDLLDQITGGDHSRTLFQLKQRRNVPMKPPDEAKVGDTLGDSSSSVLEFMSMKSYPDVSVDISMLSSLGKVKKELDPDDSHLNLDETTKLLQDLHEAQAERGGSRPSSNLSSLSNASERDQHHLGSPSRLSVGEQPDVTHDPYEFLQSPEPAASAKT

[5] = biological target: Histone acetyltransferase KAT2B (Homo sapiens) (UniProt Q92831); experiment: Binding affinity to human PCAF assessed as dissociation constant up to 1 uM by BROMOscan assay; settings: dose microM <=1; method in brief: as §1
[6] = biological target: T4, Transcription intermediary factor 1-alpha (Homo sapiens) (UniProt O15164); experiment: Binding affinity to human TRIM24 assessed as dissociation constant up to 1 uM by BROMOscan assay; settings: dose microM <=1; method in brief: as §1
T4 sequence (whole entry): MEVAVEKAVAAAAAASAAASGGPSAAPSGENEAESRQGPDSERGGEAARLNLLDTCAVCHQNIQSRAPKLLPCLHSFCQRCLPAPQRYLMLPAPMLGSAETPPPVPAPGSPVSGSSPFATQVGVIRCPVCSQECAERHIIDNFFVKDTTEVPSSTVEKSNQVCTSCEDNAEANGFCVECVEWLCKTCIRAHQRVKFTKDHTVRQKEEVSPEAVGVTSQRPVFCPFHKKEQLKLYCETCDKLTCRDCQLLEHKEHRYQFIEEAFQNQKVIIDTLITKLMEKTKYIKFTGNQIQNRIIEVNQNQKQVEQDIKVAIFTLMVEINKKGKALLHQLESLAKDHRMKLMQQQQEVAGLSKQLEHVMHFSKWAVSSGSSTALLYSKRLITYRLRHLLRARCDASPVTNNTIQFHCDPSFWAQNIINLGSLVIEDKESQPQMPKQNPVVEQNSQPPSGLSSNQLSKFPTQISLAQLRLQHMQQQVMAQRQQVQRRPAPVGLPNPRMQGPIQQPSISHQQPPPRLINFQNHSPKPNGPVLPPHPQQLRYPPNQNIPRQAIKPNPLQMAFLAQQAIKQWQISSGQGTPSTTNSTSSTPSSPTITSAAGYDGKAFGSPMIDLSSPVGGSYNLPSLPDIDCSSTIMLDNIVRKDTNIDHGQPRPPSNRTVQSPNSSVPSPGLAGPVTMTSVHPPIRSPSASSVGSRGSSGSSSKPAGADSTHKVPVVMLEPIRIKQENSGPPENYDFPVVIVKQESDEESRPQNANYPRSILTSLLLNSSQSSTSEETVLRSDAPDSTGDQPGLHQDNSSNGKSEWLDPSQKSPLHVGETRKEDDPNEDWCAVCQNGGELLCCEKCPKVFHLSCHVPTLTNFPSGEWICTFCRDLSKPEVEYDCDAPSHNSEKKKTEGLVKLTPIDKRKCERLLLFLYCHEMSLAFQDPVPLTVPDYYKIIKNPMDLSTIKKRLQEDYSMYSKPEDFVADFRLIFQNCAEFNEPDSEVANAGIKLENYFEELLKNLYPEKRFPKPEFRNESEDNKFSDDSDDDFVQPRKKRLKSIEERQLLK

[7] = biological target: T1, CREB-binding protein/Histone acetyltransferase p300 (Homo sapiens); experiment: Inhibition of CREBBP/EP300 in human HCT-116 cells assessed as reduction in H3K18Ac at 10 uM for 6 hrs by Western blot analysis; format: cell-based
Method in brief: (§2)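 HCT116 human colorectal cancer cells were exposed to ligand at 10 μM for 6, 16 or 24 h. c-Myc, H3K18Ac and H3K27Ac levels were read by western blot, with acetylation marks expressed relative to the t = 0 level.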

[8] = biological target: T1, CREB-binding protein/Histone acetyltransferase p300 (Homo sapiens); experiment: Inhibition of CREBBP/EP300 in human HCT-116 cells assessed as reduction in H3K27Ac at 10 uM for 24 hrs by Western blot analysis; format: cell-based; method in brief: as §2
[9] = biological target: CREB-binding protein (Homo sapiens, UniProt Q92793); experiment: Binding affinity to human CREBBP bromodomain expressed in Escherichia coli BL21 (DE3)-RIL assessed as dissociation constant by ITC assay
CREB-binding protein, sequence (Q92793 whole entry): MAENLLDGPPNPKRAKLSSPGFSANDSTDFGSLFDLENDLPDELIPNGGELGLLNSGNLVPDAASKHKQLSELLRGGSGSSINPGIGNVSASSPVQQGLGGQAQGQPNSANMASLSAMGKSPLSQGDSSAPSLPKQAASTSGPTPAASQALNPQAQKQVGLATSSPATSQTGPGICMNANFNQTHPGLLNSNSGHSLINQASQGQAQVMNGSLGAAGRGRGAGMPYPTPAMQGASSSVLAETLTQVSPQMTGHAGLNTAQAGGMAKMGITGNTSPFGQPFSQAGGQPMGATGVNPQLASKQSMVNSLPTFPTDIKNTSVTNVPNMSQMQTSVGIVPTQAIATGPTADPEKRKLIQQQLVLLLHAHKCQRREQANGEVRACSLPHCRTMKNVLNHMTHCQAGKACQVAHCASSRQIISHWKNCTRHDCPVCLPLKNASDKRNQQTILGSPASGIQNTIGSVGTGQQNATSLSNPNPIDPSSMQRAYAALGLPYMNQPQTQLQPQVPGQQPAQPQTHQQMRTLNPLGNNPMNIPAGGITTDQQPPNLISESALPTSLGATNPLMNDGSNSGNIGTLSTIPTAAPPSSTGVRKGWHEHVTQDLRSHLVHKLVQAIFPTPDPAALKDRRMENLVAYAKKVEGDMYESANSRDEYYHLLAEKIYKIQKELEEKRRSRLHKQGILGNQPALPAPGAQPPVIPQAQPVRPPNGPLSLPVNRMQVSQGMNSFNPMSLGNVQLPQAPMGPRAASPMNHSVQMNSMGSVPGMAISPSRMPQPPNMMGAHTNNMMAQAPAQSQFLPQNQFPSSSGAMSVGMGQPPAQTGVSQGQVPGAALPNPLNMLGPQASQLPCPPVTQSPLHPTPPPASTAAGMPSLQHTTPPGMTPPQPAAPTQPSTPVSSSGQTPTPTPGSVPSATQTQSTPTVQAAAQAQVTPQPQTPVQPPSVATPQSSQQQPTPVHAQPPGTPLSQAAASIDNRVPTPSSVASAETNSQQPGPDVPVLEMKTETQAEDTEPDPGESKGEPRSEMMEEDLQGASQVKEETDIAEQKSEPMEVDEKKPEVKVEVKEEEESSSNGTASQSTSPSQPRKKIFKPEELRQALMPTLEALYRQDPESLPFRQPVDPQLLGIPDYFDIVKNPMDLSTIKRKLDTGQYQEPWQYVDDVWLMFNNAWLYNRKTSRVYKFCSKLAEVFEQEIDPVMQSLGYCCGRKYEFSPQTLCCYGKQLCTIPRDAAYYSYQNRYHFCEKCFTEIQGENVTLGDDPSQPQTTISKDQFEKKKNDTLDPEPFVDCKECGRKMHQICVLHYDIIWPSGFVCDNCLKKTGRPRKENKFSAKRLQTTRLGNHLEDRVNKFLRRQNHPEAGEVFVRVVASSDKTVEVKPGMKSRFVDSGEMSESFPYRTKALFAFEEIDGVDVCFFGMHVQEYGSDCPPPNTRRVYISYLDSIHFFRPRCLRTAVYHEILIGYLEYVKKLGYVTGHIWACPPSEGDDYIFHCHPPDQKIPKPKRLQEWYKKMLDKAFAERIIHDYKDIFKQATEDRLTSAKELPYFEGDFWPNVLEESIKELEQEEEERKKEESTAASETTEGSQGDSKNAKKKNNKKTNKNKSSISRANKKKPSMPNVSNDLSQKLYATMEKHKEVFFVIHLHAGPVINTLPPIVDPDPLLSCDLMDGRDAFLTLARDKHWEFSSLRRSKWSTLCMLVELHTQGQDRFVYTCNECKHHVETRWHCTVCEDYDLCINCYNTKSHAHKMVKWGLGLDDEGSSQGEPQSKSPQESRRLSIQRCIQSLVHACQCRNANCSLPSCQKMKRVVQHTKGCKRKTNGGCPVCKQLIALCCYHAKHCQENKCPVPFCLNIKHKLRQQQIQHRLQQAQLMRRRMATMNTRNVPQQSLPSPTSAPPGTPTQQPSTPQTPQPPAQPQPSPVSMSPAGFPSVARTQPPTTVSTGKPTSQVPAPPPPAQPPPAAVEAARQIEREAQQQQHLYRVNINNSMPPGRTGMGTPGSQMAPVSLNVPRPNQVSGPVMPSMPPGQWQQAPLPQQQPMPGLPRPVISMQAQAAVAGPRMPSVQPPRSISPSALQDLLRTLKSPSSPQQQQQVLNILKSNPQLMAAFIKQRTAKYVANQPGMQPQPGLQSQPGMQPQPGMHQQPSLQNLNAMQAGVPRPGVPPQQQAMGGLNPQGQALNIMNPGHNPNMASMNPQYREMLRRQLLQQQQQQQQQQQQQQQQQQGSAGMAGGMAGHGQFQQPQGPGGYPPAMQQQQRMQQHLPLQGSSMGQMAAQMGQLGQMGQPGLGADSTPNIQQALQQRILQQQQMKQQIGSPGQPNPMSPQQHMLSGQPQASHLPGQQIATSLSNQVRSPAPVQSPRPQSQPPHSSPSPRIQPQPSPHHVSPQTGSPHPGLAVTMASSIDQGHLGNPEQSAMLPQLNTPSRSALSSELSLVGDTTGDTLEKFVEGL

T1 sequence (Q09472 whole entry, looked up): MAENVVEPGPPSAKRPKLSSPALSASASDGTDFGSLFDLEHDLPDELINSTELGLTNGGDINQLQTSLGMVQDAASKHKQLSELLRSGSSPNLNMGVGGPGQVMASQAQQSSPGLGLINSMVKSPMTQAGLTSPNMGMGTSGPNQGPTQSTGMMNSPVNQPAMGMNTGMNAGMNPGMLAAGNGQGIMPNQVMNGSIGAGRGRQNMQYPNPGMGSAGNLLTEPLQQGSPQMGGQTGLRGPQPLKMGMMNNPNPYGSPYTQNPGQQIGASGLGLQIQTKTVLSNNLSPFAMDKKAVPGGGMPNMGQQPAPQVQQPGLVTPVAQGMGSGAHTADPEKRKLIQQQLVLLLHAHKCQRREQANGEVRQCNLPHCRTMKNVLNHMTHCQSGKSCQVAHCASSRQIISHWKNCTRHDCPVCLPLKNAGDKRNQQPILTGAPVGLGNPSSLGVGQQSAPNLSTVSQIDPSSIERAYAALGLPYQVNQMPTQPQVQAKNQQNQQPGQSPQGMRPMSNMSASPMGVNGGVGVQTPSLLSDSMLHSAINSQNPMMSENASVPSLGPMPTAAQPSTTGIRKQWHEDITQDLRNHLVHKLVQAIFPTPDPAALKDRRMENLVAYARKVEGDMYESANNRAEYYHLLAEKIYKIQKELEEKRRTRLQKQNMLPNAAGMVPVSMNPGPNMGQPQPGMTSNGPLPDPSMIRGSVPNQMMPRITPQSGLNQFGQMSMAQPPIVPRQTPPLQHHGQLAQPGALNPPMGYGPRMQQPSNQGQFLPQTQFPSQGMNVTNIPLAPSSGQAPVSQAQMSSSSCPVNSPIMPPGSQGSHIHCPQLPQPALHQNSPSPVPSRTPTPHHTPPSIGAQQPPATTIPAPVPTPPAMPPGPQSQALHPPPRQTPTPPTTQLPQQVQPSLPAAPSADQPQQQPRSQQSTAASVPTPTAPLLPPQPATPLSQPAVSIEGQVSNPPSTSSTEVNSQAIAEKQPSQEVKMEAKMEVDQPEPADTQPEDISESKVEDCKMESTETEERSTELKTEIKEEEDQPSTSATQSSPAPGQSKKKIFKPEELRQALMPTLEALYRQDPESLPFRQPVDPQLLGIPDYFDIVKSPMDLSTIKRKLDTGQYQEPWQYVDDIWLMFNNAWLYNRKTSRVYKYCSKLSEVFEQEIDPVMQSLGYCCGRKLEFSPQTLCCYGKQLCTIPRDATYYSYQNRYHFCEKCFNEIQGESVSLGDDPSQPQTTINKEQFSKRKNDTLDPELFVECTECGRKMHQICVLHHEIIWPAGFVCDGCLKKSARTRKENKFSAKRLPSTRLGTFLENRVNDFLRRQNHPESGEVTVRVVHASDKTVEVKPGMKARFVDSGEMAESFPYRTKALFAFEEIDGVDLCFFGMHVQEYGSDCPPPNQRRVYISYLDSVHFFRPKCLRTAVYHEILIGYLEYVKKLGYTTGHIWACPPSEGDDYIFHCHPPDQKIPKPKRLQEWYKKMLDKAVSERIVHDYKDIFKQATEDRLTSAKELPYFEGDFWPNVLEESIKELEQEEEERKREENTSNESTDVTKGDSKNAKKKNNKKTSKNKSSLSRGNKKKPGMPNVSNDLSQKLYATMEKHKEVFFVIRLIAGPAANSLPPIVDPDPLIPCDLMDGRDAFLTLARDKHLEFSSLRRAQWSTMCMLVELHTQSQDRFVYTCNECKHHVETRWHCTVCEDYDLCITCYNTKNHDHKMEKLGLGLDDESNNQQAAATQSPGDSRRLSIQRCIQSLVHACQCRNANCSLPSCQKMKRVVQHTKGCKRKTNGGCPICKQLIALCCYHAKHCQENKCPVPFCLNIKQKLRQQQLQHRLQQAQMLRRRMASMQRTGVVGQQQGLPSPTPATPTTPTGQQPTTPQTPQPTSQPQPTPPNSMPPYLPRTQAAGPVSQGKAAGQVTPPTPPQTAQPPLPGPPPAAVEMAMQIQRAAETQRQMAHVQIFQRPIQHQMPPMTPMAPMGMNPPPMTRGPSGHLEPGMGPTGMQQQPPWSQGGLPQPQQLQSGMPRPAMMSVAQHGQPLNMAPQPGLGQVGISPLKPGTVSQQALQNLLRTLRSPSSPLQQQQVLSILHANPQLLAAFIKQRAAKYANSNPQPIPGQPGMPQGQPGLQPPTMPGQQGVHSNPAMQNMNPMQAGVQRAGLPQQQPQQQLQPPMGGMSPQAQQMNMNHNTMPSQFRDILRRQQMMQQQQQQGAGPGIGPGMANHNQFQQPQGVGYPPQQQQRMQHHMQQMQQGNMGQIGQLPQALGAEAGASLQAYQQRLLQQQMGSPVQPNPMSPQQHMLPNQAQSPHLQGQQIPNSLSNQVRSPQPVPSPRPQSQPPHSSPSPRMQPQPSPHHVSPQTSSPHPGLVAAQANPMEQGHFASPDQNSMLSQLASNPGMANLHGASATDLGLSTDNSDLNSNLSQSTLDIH
T1 sequence (Q92793 whole entry, looked up): as the sequence (Q92793 whole entry) above

## COc1ccc2c(c1)N(CCC/C=C/c1cccc3c1N[C@H](C)CC(=O)N3)CCC2
[1]
  inhibition: Active
[2]
  Activity: inactive
[3]
  Activity: inactive
[4]
  Activity: inactive
[5]
  Activity: inactive
[6]
  Activity: inactive
[7]
  inhibition: 70%
[8]
  inhibition: 30%

## COc1ccc2c(c1)N(CCC/C=C/c1cccc3c1N[C@@H](C)CC(=O)N3)CCC2
[9]
  Kd: Not Active
[2]
  Activity: inactive
[3]
  Activity: inactive
[4]
  Activity: inactive
[5]
  Activity: inactive
[6]
  Activity: inactive

Reference: ChEMBL document CHEMBL5029150, “Controlling Intramolecular Interactions in the Design of Selective, High-Affinity Ligands for the CREBBP Bromodomain” (J Med Chem, 2021)
